Source: PubChem (Broad Institute)
A1 apoptosis 2 = compounds inhibiting A1, read as caspase activation; MEF A1-2A-BIM cells, caspase-Glo luminescence, 3 h; percent of clofoctol response, DMSO zero; caspase activation, % (concentration not given with the values); 24,000 tested, under 10 active; AID 2465; in the data active means caspase activation above about 5.9%
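Test system – A1-2A-BIM-expressing MEF cells · Input – 2500 cells/well · Medium – RPMI-1640 growth medium with 10% FBS · Compound dosing – 50 nL pinned compound · Timing – 3 h compound exposure at 37 °C · Technique – Caspase-Glo luminescence (DEVD substrate) · Evaluation – Caspase-3/7 activity from luminescence increase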
INS-1E rescue = rescue of cytokine-induced death in INS-1E beta cells; 20,000 tested, 0.1% active; INS-1E cytokine-induced death, ATP luminescence, 48 h; normalised: neutral wells 0, positive control 100; protection from cytokine-induced ATP loss, % at 10 µM;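 active means mean replicate protection from cytokine-induced ATP loss at least 50% and at least 75% of replicates each reaching 50%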
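Assay system: INS-1E rat insulinoma cells. Amount: 8000 cells per well. Medium: phenol-red-free RPMI with 5% fetal bovine serum. Reagent: IL-1β, TNF-α and IFN-γ cytokine mix. Doses: one compound concentration, pin transfer. Schedule: 48 h co-treatment, 10 min post-lysis read. Detection: CellTiter-Glo luminescence measuring cellular ATP.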
T cruzi intra = intracellular Trypanosoma cruzi inhibition; intracellular Trypanosoma cruzi in host cells, plate reader; activity score (inhibition), % at 5.01 µM; 22,000 tested, 4.9% active; AID 651903; in the data active means activity score above about 55%;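 further: parasites and compound incubated about four days before reading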
Of the large screens only hits and unclear results are named; the others gave an inactive call. Many of the other results were omitted from the sample, so hits are more common in it than they were.

C[C@@H]1CN([C@@H](C)CO)C(=O)c2cc(NS(=O)(=O)c3ccccc3)ccc2O[C@@H]1CN(C)Cc1ccc(Cl)c(Cl)c1	none
C[C@H](CO)N1C[C@H](C)[C@H](CN(C)Cc2ccncc2)Oc2ncc(-c3cc4ccccc4o3)cc2C1=O	none (no result: A1 apoptosis 2, INS-1E rescue)
C[C@@H]1CN([C@H](C)CO)C(=O)c2cc(NC(=O)Cn3cnnn3)ccc2O[C@@H]1CN(C)Cc1ccc(Oc2ccccc2)cc1	none (no result: A1 apoptosis 2)
C[C@@H]1CN([C@H](C)CO)C(=O)Cc2cc(NC(=O)C3CCCCC3)ccc2O[C@H]1CN(C)S(=O)(=O)c1ccccc1	none
C[C@@H]1CN([C@@H](C)CO)C(=O)c2cc(NS(=O)(=O)c3ccccc3)ccc2O[C@@H]1CN(C)S(=O)(=O)c1ccccc1	none
C[C@@H]1CN([C@H](C)CO)C(=O)c2cc(NC(=O)C3CCCCC3)ccc2O[C@@H](C)CCCCO[C@@H]1CN(C)Cc1ccc(C(=O)O)cc1	none (no result: INS-1E rescue, T cruzi intra)
C[C@@H]1CN([C@H](C)CO)C(=O)Cc2cc(NC(=O)Nc3ccc(F)cc3)ccc2O[C@@H]1CN(C)Cc1ccc(C(F)(F)F)cc1	T cruzi intra 60
O=C(CCCCCCC(=O)Nc1ccccc1O)N/N=C/c1c[nH]c2ccccc12	none
C[C@@H]1CN([C@@H](C)CO)C(=O)Cc2cc(NC(=O)Nc3ccc(C(F)(F)F)cc3)ccc2O[C@H]1CN(C)S(=O)(=O)c1ccc(Cl)cc1	none (no result: INS-1E rescue, T cruzi intra)
C[C@@H]1CN([C@H](C)CO)C(=O)c2cc(NC(=O)Cc3cn(C)c4ccccc34)ccc2O[C@H]1CN(C)Cc1ccc(-c2ccccc2)cc1	none
C[C@@H]1CN([C@@H](C)CO)C(=O)CCCn2cc(nn2)CO[C@H]1CN(C)CC1CCCC1	none (no result: INS-1E rescue, T cruzi intra)
C[C@@H]1CN([C@@H](C)CO)C(=O)Cc2cc(NC(=O)Nc3ccc(C(F)(F)F)cc3)ccc2O[C@@H]1CN(C)S(=O)(=O)c1ccc(F)cc1	T cruzi intra 81 (no result: A1 apoptosis 2)
C[C@@H]1CN([C@H](C)CO)C(=O)Cc2cc(NC(=O)Nc3ccc(C(F)(F)F)cc3)ccc2O[C@@H]1CN(C)CC1CCCCC1	T cruzi intra 62 (no result: A1 apoptosis 2)
C[C@H]1CN([C@@H](C)CO)C(=O)c2cc(NS(=O)(=O)c3ccc(F)cc3)ccc2O[C@@H]1CN(C)CC1CCCCC1	none (no result: INS-1E rescue)
C[C@H](CO)N1C[C@H](C)[C@H](CN(C)Cc2ccc(-c3ccccc3)cc2)Oc2ccc(NC(=O)Nc3ccc4c(c3)OCO4)cc2C1=O	none (no result: INS-1E rescue)
C[C@H]1CN([C@@H](C)CO)C(=O)Cc2cc(NC(=O)Nc3ccccc3)ccc2O[C@H]1CN(C)Cc1ccc(C(F)(F)F)cc1	T cruzi intra 67 (no result: A1 apoptosis 2)
C[C@H]1CN([C@@H](C)CO)C(=O)c2cc(NC(=O)Cc3cn(C)c4ccccc34)ccc2O[C@@H]1CN(C)Cc1ccc(-c2ccccc2)cc1	T cruzi intra 75
Cc1ncc(CO)c(/C=N/NC(=O)c2cccc(C(=O)NO)c2)c1O	none
C[C@H](CO)N1C[C@H](C)[C@@H](CN(C)Cc2ccccc2)Oc2ccc(NC(=O)Nc3ccc4c(c3)OCO4)cc2CC1=O	none (no result: INS-1E rescue, T cruzi intra)
C[C@H]1CN([C@@H](C)CO)C(=O)c2cc(NS(=O)(=O)c3ccccc3)ccc2O[C@H]1CN(C)Cc1ccc(Cl)c(Cl)c1	T cruzi intra 52 (no result: INS-1E rescue)
C[C@@H]1CN([C@H](C)CO)C(=O)c2cccc(NC(=O)c3nc4ccccc4s3)c2O[C@H]1CN(C)CC1CCCCC1	T cruzi intra 58
C[C@H](CO)N1C[C@H](C)[C@@H](CN(C)Cc2ccc(Cl)c(Cl)c2)Oc2ccc(NC(=O)Cc3cn(C)c4ccccc34)cc2C1=O	none
CC(C)NC(=O)Nc1cccc2c1O[C@@H](CN(C)Cc1ccc(C(F)(F)F)cc1)[C@@H](C)CN([C@H](C)CO)C2=O	none
CNC[C@@H]1Oc2ccc(NS(=O)(=O)c3ccc(OC)cc3)cc2C(=O)N([C@@H](C)CO)C[C@@H]1C	none (no result: A1 apoptosis 2)
C[C@@H]1CN([C@H](C)CO)C(=O)c2cccc(NS(=O)(=O)c3ccccc3)c2O[C@@H]1CN(C)Cc1ccc(C(=O)Nc2ccccc2N)cc1	T cruzi intra 75 (no result: A1 apoptosis 2)
